# UPR CHOP act = activators of apoptotic CHOP UPR arm, primary screen, cell-based, CHO-CHOP luciferase reporter, luminescence, uHTS. UPR activation; percent of tunicamycin response over DMSO baseline. activation, % at 10 µM. hit rate 0.34% among 330,000. AID 449763, 2010;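 active means at 10 µM dose, activation of 40% or more, normalized to positive control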
#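 Evaluation: % reporter activation, DMSO baseline versus tunicamycin full activation; System: CHO-CHOP luciferase reporter cell line; Input: 500 cells/well; Incubation: 6 h compound treatment, 37 °C; Measured by: Steady-Glo luciferase luminescence; Dosing: one dose, 10 µM in 0.5% DMSO; Buffer or medium: F12 medium, 10% FBS; Benchmarks: positive tunicamycin 10 µg/mL, negative DMSO alone.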
# Dynein transport = inhibitors of GR-EGFP nuclear translocation, primary screen, dynein cargo transport inhibitor project, imaging, high-content, 3617.4 mouse cells | AID 1381, 2008 | hit rate 0.47% among 220,000 | z-score, hits read low | test concentration mostly 20 µM; stimulated with dexamethasone, 1 µM; hits give low values;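 active means plate z-score of nuclear minus cytoplasmic receptor signal below a set negative limit, without overly bright fluorescence or cell loss, cut at about -3.5 in these data, passing the limit was not always enough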;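 further: z-score of nuclear minus cytoplasmic ring GR-EGFP intensity difference per well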
#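 Also added: dexamethasone, 1.0 µM final. Medium: tet-free, stripped-serum medium. Detection: fixed, Hoechst-stained cells imaged at 10x for EGFP. Read-out: nuclear-to-cytoplasmic GR-EGFP distribution per well. Times: induction 48 h, compound 1 h, agonist 30 min.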
# T cruzi inh = inhibitors of intracellular T. cruzi growth, primary screen, luminescence, NIH3T3 host cells; T. cruzi beta-gal in NIH3T3, 90 h; inhibition, % (no concentration beside the values); hit rate 1.4% among 300,000; AID 1885, 2009;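 active means mean inhibition across valid replicates above about 55%, limit read from the data; inconclusive means mean below that limit but half or more replicates reach it; inactive means mean below it, under half of replicates reach it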;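 further: signal also drops with host cell toxicity which is not excluded here; higher percent means less beta-gal luminescence so fewer parasites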
#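 System: mouse NIH/3T3 fibroblasts infected with β-gal-expressing T. cruzi Tulahuen C4 / Input: NIH/3T3 cells, 5,000 per well / Buffer or medium: Low-serum DMEM with 2% FBS / Probe or stimulus: 5000 reporter trypomastigotes per well / Schedule: ≥90 h infection period, 3 h prior cell attachment / Measured by: GalScreen luminescence, 60 min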
# Lmaj promast = Leishmania major promastigote growth inhibition, primary screen | Leishmania major promastigotes, resazurin fluorescence viability | inhibition, % at 10 µM | hit rate 9% among 200,000 | AID 1063, 2008; in the data active means inhibition above about 50%;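 further: promastigotes grown with compound for 44 hours at 28 °C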
# XBP1 UPR activ = activators of adaptive XBP1 UPR arm, primary screen, cell-based, CHO-XBP1 luciferase reporter, luminescence, uHTS. activation, % at 20 µM. IRE1-XBP1 UPR activation; percent of tunicamycin response, DMSO as zero. hit rate 0.33% among 330,000;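 active means versus positive control, 20 µM dose yields 30% or more activation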
#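 Material – CHO cell line with stable XBP1 luciferase reporter · Buffer or medium – F12 plus 10% FBS · Compound – single point, 20 µM final compound, 1% DMSO · Schedule – 16-18 h cell attachment at 37 °C, then 6 h compound exposure · Signal – Steady-Glo luminescence read · Benchmarks – high control tunicamycin 10 µg/mL final, low control DMSO vehicle only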
# CHOP inhibitor = inhibitors of CHOP promoter induction, primary screen, cell-based, unfolded protein response, luciferase reporter; inhibition, % at 10 µM; CHO-K1 CHOP-promoter luciferase, tunicamycin-induced, 15-18 h; hit rate 3.8% among 220,000; AID 2732, 2010;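 active means compounds that reduced the stress-induced luciferase reporter signal by more than about 70% of percent inhibition, limit read from the data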
# CHOP UPR conf = activators of apoptotic CHOP UPR arm, confirmation, cell-based, CHO-CHOP luciferase reporter, single concentration. activation, % at 10 µM. CHO-CHOP cells, CHOP-luciferase reporter luminescence; percent of tunicamycin response, DMSO as zero. shares compounds with UPR CHOP act. hit rate 64% among 1,000; in the data active means activation above about 33%
# Numbers stand for hits; – = inactive; ? = inconclusive; · = not tested or not shown. The full list was thinned out, with hits kept by preference.
SMILES,UPR CHOP act,Dynein transport,T cruzi inh,Lmaj promast,XBP1 UPR activ,CHOP inhibitor,CHOP UPR conf
CN(CCc1ccccc1)C(=O)c1cccc(NC(=O)Cc2cccc([N+](=O)[O-])c2)c1,–,·,·,·,–,·,·
Cc1nn(C)cc1S(=O)(=O)Nc1ncccn1,–,·,–,·,–,·,·
Cc1cc(N2CCOCC2)nc2ccc(Cl)cc12,–,·,–,·,–,·,·
COc1ccc(C(C(=O)NC2CCCCC2)N(C(=O)CCl)c2ccc(C)cc2)cc1 (stereo unspecified),62,–,–,91,–,–,–
COc1ccc2cc3cc(C(=O)N4CCCCCC4)oc3nc2c1,–,·,–,·,–,·,·
CCCC(=O)Nc1nnc(SCC(=O)NC2CC2)s1,–,·,–,·,–,·,·
Cc1[nH]c2ccccc2c1CN1CCN(c2ccccn2)CC1,50,–,78,·,–,–,–
CCC1(c2ccccc2)NC(=O)N(CC(=O)NCc2ccc(C)cc2)C1=O (stereo unspecified),–,·,–,·,–,·,·
Clc1ccc(-c2nnc(CSc3nnc(-c4cccs4)n3Cc3ccccc3)o2)cc1,47,–,–,–,–,–,–
O=C(NCC(c1ccco1)N1CCCC1)c1cccc(S(=O)(=O)N2CCOCC2)c1 (stereo unspecified),–,·,·,·,–,·,·
COc1ccccc1NC(=O)c1cnc(SCC(=O)NCC2CCCO2)n(C)c1=O (stereo unspecified),57,·,–,·,–,·,34
O=C(Nc1nccs1)c1cccc(N2C(=O)c3cccc4c([N+](=O)[O-])ccc(c34)C2=O)c1,85,–,–,73,–,–,122
C/C(=N\NC(=O)c1cccc2ccccc12)c1ccccn1,332,·,64,·,–,·,339
Cc1ccc(-n2nnnc2SCC(=O)NC(=O)Nc2ccc3c(c2)OCCO3)cc1,–,–,–,–,–,–,·
Cc1nc2cc(NC(=O)c3ccc(S(=O)(=O)N(C)c4ccccc4)cc3)ccc2o1,–,·,–,·,–,·,·
Oc1ccc(-c2cn3c(n2)SCC3)cc1O,52,–,–,98,–,–,–
CSCCC(NC(=O)c1ccco1)C(=O)N1CC=C(c2ccccc2)CC1 (stereo unspecified),–,·,–,·,–,·,·
CSC(=S)N/N=C(\C)c1ccccc1,109,–,–,100,–,–,79
CCN(CC)CCN(Cc1cc2cc(C)ccc2[nH]c1=O)C(=O)Nc1ccccc1OC,–,–,–,–,–,–,·
O=C(C[n+]1ccccc1)N/N=C/c1ccc(Cl)c(Cl)c1,–,·,–,·,–,·,·
O=C(Nc1scc(-c2ccc(Br)cc2)c1C(=O)O)c1ccccc1F,56,·,–,·,–,·,–
CC(C)Cc1nc(N2CCN(C(=O)C(C)C)CC2)c(C#N)c2c1CCC2,40,–,–,–,–,–,–
O=C(N/N=C/c1sc(N2CCOCC2)nc1-c1ccccc1)c1ccccc1F,–,–,–,·,–,–,·
COc1cccc(/C=N/Nc2nc(Nc3ccccc3)nc(-n3nc(C)cc3C)n2)c1O,93,–,–,100,–,87,95
C/C(=N\NC(=O)c1cc(-c2cccs2)nc2ccccc12)c1ccccn1,248,–,–,100,–,–,198
CCn1c(-c2ccccc2)c(C(=O)CCl)c2ccccc21,77,–,61,99,–,105,110
COc1ccc(CCNC(=S)N2CCC(Cc3ccccc3)CC2)cc1OC,–,–,–,–,–,–,·
Cn1nnnc1Sc1ncnc2scc(-c3ccc([N+](=O)[O-])cc3)c12,93,·,·,·,–,·,105
COc1cc(/C=C/C(=O)c2ccc3c(c2)OCCO3)cc(Br)c1OCC(=O)N(C)C,135,·,–,·,–,·,272
